# Assay results published in ChEMBL document CHEMBL4513216, “Probing the Open Global Health Chemical Diversity Library for Multistage-Active Starting Points for Next-Generation Antimalarials” (ACS Infect Dis, 2020).
# Test: Toxicity liver stage against HepG2, at 10uM
# Type: cell-based
# Parameters: test concentration 10 uM, cell line HepG2-A16-CD81EGFP
# Details: human, HepG2-A16-CD81EGFP cells; read-out: INHIBITION
# Method in brief: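 Uninfected HepG2-A16-CD81EGFP cells, 3 × 10^3 per well, 1536-well, plated on prespotted compound at 10 μM final, parasite-free screening media added to match infected plates; puromycin 10 μM positive, DMSO 0.5% negative; run in parallel with 48 h PbLuc assay at 37 °C, 5% CO2; viability by CellTiter-Glo luminescence, normalized to controls.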
row,Structure (SMILES),cytotoxicity at 10 µM [%]
1,O=C(NCCC1CCN(CC(F)(F)F)CC1)C1CCOC1 (stereo unspecified),5.69
2,Cc1cc(C)n(CC2CN(CC(=O)NC3CCCC3)CCO2)n1 (stereo unspecified),-4.41
3,CC(C)NC(=O)Nc1ccc2c(c1)ncn2CC(=O)NCCN(C)C,-8.15
4,Cn1cc(CN2CCO[C@H]3CN(Cc4ccsc4)C[C@H]32)cn1,-147
5,Cc1cccnc1CNCC1(O)CCCN(CC(C)(C)C)C1=O (stereo unspecified),-11.8
6,CCCN(C)c1ccc(C(=O)Nc2c(C)nn(C(C)C)c2C)cc1,-2.84
7,Cc1cc(NCCCC(F)(F)F)n2nc(C)cc2n1,0.894
8,Cn1cc(CN2CCCC(CCc3ccc(F)cc3)C2)cn1 (stereo unspecified),-12.6
9,CCCN(CCC)S(=O)(=O)NC(C)C(=O)N(C)C (stereo unspecified),-0.237
10,c1ccc(-c2nnc3sc(CCN4CCCCCC4)nn23)cc1,1.11
11,CC(Sc1nnc(C2CC2)n1CC(N)=O)c1ccc(F)cc1F (stereo unspecified),-1.7
12,Fc1cccc(OC2CCN(Cc3ncc[nH]3)CC2)c1,-31.2
13,O=C(CSc1ccccn1)N1CCN(CCO)[C@@H]2CS(=O)(=O)C[C@@H]21,9.87
14,Cn1ccnc1C1CCN(C(=O)COCC(F)(F)C(F)F)CC1,-45.2
15,Cn1cccc1CN1CCC2(CC1)CN(c1ncccn1)CCO2,-4
16,Cc1nc(C2CCCN2C(=O)CN(C)Cc2ccccc2)no1 (stereo unspecified),-0.803
17,CS(=O)(=O)c1ccc(Cl)c(C(=O)NCCC2=CCCCC2)c1,8.17
18,CC(C(=O)N1CCc2sccc2C1)N1CCCN(C2CC2)CC1 (stereo unspecified),3.86
19,c1cn(CCNc2nc(NC3CC3)nc3c2CCNCC3)nn1,-52.8

row,Structure (SMILES),cytotoxicity at 10 µM [%]
1,O=C(c1ccc2nncn2c1)N1CCCCC1Cn1cccn1 (stereo unspecified),-3.11
2,CNC(=O)c1nc(CN2CCOC(C(F)(F)F)C2)no1 (stereo unspecified),-2.08
3,C[C@@H]1CN(c2nc3c(cc2C(N)=O)CCC3)CC[C@@]1(O)C1CCC1,0.186
4,N#Cc1ncn(CC(=O)N2CCCC2c2cccs2)n1 (stereo unspecified),-21.7
5,OC[C@@H](O)CN(CCC(F)(F)F)c1ncccn1,2.41
6,CCCc1nc(CN2CCCC2Cn2cncn2)no1 (stereo unspecified),-2
7,COc1ccc(Cl)cc1C(=O)NC(CC(=O)O)c1cccs1 (stereo unspecified),-6.16
8,O=C(Nc1nnc(C(F)F)s1)NC(CCO)c1cccs1 (stereo unspecified),-3.44
9,COc1nc(C)cc(C)c1CNC(=O)N(C)Cc1cnn(C)c1,-4.64
10,Cc1cccc(S(=O)(=O)NC2CCN(CC(F)(F)F)C2)c1 (stereo unspecified),0.741
11,O=C(c1ccc(F)cc1)N1CCN2C[C@H](OCc3cccnc3)C[C@H]2C1,-85.1
12,CCC1(CC)CC(=O)N(CC(O)c2cccc(F)c2)C1=O (stereo unspecified),-3.43
13,Cc1csc(CN2CC[C@H]3C[C@H](c4ccncn4)O[C@@H]3C2)n1,-148
14,CNS(=O)(=O)c1ccc(CNC(=O)NCc2cc[nH]n2)cc1,1.91
15,O=C1NCC2=Nc3ccccc3NC(c3ccc(O)cc3)C12 (stereo unspecified),3.63
16,COCCNC(=O)C(C)n1cc(Br)cn1 (stereo unspecified),-15
17,CCc1cc(CNC(=O)C2CCCN(C(=O)NCC(C)C)C2)[nH]n1 (stereo unspecified),7.23
18,NC(=O)c1ccc(C(=O)N2CCCCC2C2OCCO2)cc1 (stereo unspecified),-0.966
19,Cc1ccc(CN2CCC3(CC2)CC(c2cccnc2)CO3)s1 (stereo unspecified),-9.7

row,Structure (SMILES),cytotoxicity at 10 µM [%]
1,CC[C@@H]1N(Cc2ccncc2)CCC[C@]12CCC(=O)N2CCOC,11.5
2,CCOC(=O)NCCNC(=O)c1cc2ccccc2nc1N1CCCC1,-7.74
3,CC(C)c1nccc(CN(C)Cc2cnn(-c3ccccc3)c2)n1,6.66
4,Cc1c(C)n(CC(O)CN2CCCCCC2)c2c(Cl)cccc12 (stereo unspecified),-21.9
5,O=C(CCn1cncn1)N1CCCC1c1noc(C2CC2)n1 (stereo unspecified),-23.3
6,CN(C)C(=O)COC1COC2(CCN(c3ncccn3)CC2)C1 (stereo unspecified),-72.8
7,Cc1ccc2c(n1)N(C)CCN(Cc1cnn(C)c1)C2,3.04
8,Cn1ccc(CN2CCCN(c3nccs3)CC2)cc1=O,0.0833
9,O=C(NCCc1nnc2n1CCCCC2)N1CCC2(CCOC2)C1 (stereo unspecified),4.18
10,COC(=O)c1cccn1C1CCN(CCN2C(=O)CCC2=O)CC1,0.207
11,Cc1cc(C(=O)N2C[C@@H]3CC[C@H]2CN(Cc2ccccn2)C3)nc(N)n1,-0.0925
12,Cc1nc(N2CCCN(c3ncccn3)CC2)c2cnn(C)c2n1,0.977
13,Cc1c(I)cccc1C(=O)NCc1nnc[nH]1,-2.86
14,CC(C)Oc1ncnc2c1CCN(Cc1ccc(F)cc1)CC2,5.68
15,N#Cc1ccc(N2CCC3(CC2)CC(N2CCOCC2)CO3)cc1 (stereo unspecified),19
16,CN1N=C(C(=O)N2CCCC(CCc3cccc(F)c3)C2)CCC1=O (stereo unspecified),-3.42
17,COc1ccccc1CC(C)CC(=O)O (stereo unspecified),12.9
18,O=C1CC(c2ccc(C(=O)O)cc2)c2ncn(-c3ccccc3)c2N1 (stereo unspecified),-1.04
